Measurements as given in ChEMBL document CHEMBL1138404, “Bisindole alkaloids of the topsentin and hamacanthin classes from a marine sponge Spongosorites sp” (J Nat Prod, 2007).
≈ marks a conversion by molar mass, not a printed value.

Key:
Escherichia coli [1] = experiment: Antibacterial activity against […] Escherichia coli DC2; format: functional
Procedure, shortened: (§1)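 Agar dilution MIC: Mueller Hinton agar plates containing 17 serial dilutions of sample (final 25 to 0.002 μg/mL), meropenem and imipenem as standards. Strains grown 18 h at 37 °C in Fleisch extract broth (10% horse serum for some strains), spotted onto plates by automatic inoculator; MIC read after 18 h incubation.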

Pseudomonas aeruginosa [2] = experiment: Antibacterial activity against […] Pseudomonas aeruginosa 1771M; format: functional; procedure, shortened: as §1
Enterobacter cloacae [3] = experiment: Antibacterial activity against […] Enterobacter cloacae P99; format: functional; procedure, shortened: as §1
Klebsiella oxytoca = experiment: Antibacterial activity against […] Klebsiella oxytoca 1082E; format: functional; procedure, shortened: as §1
Staphylococcus aureus [4] = experiment: Antibacterial activity against methicillin-resistant Staphylococcus aureus 285; format: functional; procedure, shortened: as §1
Staphylococcus aureus [5] = experiment: Antibacterial activity against methicillin-resistant Staphylococcus aureus 503; format: functional; procedure, shortened: as §1
[6] = Cytotoxicity against human SK-OV-3 cell line; format: cell-based; details: SK-OV-3 cells, read-out: ED50 (the source's name)
Pseudomonas aeruginosa [7] = experiment: Antibacterial activity against […] Pseudomonas aeruginosa 1592E; format: functional; procedure, shortened: as §1
Klebsiella aerogenes = experiment: Antibacterial activity against […] Klebsiella aerogenes 1522E; format: functional; procedure, shortened: as §1
[8] = Cytotoxicity against human SK-MEL-2 cell line; format: cell-based; details: SK-MEL-2 cells, read-out: ED50 (the source's name)
Escherichia coli [9] = experiment: Antibacterial activity against […] Escherichia coli 1507E; format: functional; procedure, shortened: as §1
Pseudomonas aeruginosa [10] = experiment: Antibacterial activity against […] Pseudomonas aeruginosa 1771; format: functional; procedure, shortened: as §1
Enterococcus faecium = experiment: Antibacterial activity against […] Streptococcus faecium MD8b; format: functional; procedure, shortened: as §1
Pseudomonas aeruginosa [11] = experiment: Antibacterial activity against […] Pseudomonas aeruginosa 9027; format: functional; procedure, shortened: as §1
[12] = Cytotoxicity against human A549 cell line; format: cell-based; details: A549 cells, read-out: ED50 (the source's name)
Staphylococcus aureus [13] = experiment: Antibacterial activity against methicillin-resistant Staphylococcus aureus SG511; format: functional; procedure, shortened: as §1
Escherichia coli [14] = experiment: Antibacterial activity against […] Escherichia coli DC0; format: functional; procedure, shortened: as §1
Streptococcus pyogenes [15] = experiment: Antibacterial activity against methicillin-resistant Streptococcus pyogenes 77A; format: functional; procedure, shortened: as §1
Escherichia coli [16] = experiment: Antibacterial activity against […] Escherichia coli 078; format: functional; procedure, shortened: as §1
[17] = Cytotoxicity against human HCT15 cell line; format: cell-based; details: HCT-15 cells, read-out: ED50 (the source's name)
Enterobacter cloacae [18] = experiment: Antibacterial activity against […] Enterobacter cloacae 1321E; format: functional; procedure, shortened: as §1
Streptococcus pyogenes [19] = experiment: Antibacterial activity against methicillin-resistant Streptococcus pyogenes 308A; format: functional; procedure, shortened: as §1
Escherichia coli [20] = experiment: Antibacterial activity against […] Escherichia coli TEM; format: functional; procedure, shortened: as §1
[21] = Cytotoxicity against human XF498 cell line; format: cell-based; details: XF498 cells, read-out: ED50 (the source's name)
Salmonella typhimurium = experiment: Antibacterial activity against […] Salmonella Typhimurium; format: functional, Salmonella enterica subsp. enterica serovar Typhimurium; details: Salmonella enterica; procedure, shortened: as §1

O=C1N[C@@H](c2c[nH]c3ccccc23)CN=C1c1c[nH]c2ccccc12
MIC (Escherichia coli [1]): > 25 µg/mL
MIC (Pseudomonas aeruginosa [2]): > 25 µg/mL
MIC (Enterobacter cloacae [3]): > 25 µg/mL
MIC (Klebsiella oxytoca): > 25 µg/mL
MIC (Staphylococcus aureus [4]): > 25 µg/mL
MIC (Staphylococcus aureus [5]): > 25 µg/mL
CC50 [6]: 11.5 µg/mL (≈ 35 µM)
MIC (Pseudomonas aeruginosa [7]): 25 µg/mL (≈ 76.1 µM)
MIC (Klebsiella aerogenes): > 25 µg/mL
CC50 [8]: 5 µg/mL (≈ 15.2 µM)
MIC (Escherichia coli [9]): > 25 µg/mL
MIC (Pseudomonas aeruginosa [10]): 25 µg/mL (≈ 76.1 µM)
MIC (Enterococcus faecium): > 25 µg/mL
MIC (Pseudomonas aeruginosa [11]): > 25 µg/mL
CC50 [12]: 8.3 µg/mL (≈ 25.3 µM)
MIC (Staphylococcus aureus [13]): > 25 µg/mL
MIC (Escherichia coli [14]): > 25 µg/mL
MIC (Streptococcus pyogenes [15]): 25 µg/mL (≈ 76.1 µM)
MIC (Escherichia coli [16]): > 25 µg/mL
CC50 [17]: 4.1 µg/mL (≈ 12.5 µM)
MIC (Enterobacter cloacae [18]): > 25 µg/mL
MIC (Streptococcus pyogenes [19]): 25 µg/mL (≈ 76.1 µM)
MIC (Escherichia coli [20]): > 25 µg/mL
CC50 [21]: 17.1 µg/mL (≈ 52.1 µM)
MIC (Salmonella typhimurium): > 25 µg/mL
